This is a sample that favours compounds with a hit; in the whole collection about 1.4% have one here.
GSIS activator – GLuc luminescence reporter in INS-1E cells, primary screen for activators of glucose-dependent secretion of insulin | INS-1E GLuc reporter insulin secretion, 2-3 h | activation, % at 16.6 µM | 370,000 tested, 0.61% active | AID 743287, 2014;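 active = lowest replicate activation of at least 40%, so every replicate reaches that level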;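 also: 0% = median of neutral control wells and 100% = median of IBMX positive control wells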
GSK3B inh – human GSK3beta kinase inhibitors, primary screen, biochemical, cell-free homogeneous, HTS | Glycogen synthase kinase-3 beta (Homo sapiens), P49841 | GST-GSK3beta kinase, ADP-Glo luminescence, 60 min; hits give low values | activity score (negative = inhibition), % at 10 µM | 300,000 tested, 0.038% active;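 active = more than half of replicate wells score below -50%, meaning over 50% inhibition versus plate controls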;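 also: 0% = median DMSO wells and -100% = median GW8510 positive control wells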
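test system = GST-tagged human GSK3beta kinase, cell-free | reagent = 25 µM ATP with peptide substrate | dosing = one dose of 10 µM per compound | schedule = 60 min reaction, RT | detection = luminescent ADP-Glo measurement of ADP formed | control set = DMSO neutral wells and GW8510 at 20 µM as positive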
GSK3 alpha inh – blockers of GSK3A enzyme activity – biochemical, luminescence, cell-free homogeneous, HTS, primary screen. Glycogen synthase kinase-3 alpha (Homo sapiens), P49840. GSK-3 alpha kinase, ADP-Glo luminescence, 60 min. inhibition, % at 10 µM. 320,000 tested, 0.1% active;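 active = more than half of replicates show inhibition above 20%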;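 also: GST-tagged GSK-3 alpha with peptide substrate and 25 µM ATP; 0% = DMSO neutral wells and 100% = GW8510 positive control wells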
CDK5 inh – inhibitors of human CDK5/p35 kinase, primary screen, biochemical, single concentration. Recombinant CDK5/p35, ADP-Glo luminescence, 60 min. 330,000 tested, 0.01% active. inhibition, % at 10 µM. Cyclin-dependent kinase 5 (Homo sapiens) + Cyclin-dependent kinase 5 activator 1 (Homo …;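 active = highest replicate inhibition of at least 50% and at least 75% of replicates reaching 50%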;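 also: plate controls were DMSO neutral control for no effect and GW8510 at 10 µM for full effect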
Target sequence (Q00535 whole entry, looked up): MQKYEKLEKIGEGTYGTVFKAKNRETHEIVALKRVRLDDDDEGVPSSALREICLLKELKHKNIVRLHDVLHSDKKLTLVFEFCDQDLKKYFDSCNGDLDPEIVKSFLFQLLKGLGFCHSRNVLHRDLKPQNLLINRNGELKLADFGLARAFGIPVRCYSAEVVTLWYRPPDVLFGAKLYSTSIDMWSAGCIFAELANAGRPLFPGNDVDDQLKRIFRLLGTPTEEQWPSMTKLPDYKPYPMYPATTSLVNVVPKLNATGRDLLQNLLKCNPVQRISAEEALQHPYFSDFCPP
Target sequence (Q15078 whole entry, looked up): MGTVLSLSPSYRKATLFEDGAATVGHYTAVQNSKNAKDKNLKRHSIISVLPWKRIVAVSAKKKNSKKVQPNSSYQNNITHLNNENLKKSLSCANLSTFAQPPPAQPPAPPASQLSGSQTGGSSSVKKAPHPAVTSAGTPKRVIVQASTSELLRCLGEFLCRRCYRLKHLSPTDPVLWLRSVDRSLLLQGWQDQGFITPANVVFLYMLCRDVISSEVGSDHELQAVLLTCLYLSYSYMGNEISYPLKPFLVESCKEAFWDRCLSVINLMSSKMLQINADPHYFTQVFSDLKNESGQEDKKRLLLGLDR
STK33 inh – inhibitors of purified STK33 kinase, primary screen, biochemical, ADP-Glo luminescence, homogeneous, cell-free; Serine/threonine-protein kinase 33 (Homo sapiens), Q9BYT3; inhibition, % at 10 µM; AID 2661, 2010; 320,000 tested, 0.073% active; MBP phosphorylation;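 active = inhibition at or above 25%, using the most active replicate where run in duplicate; inactive = inhibition below 25%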
Env fusion inh – inhibitors of HIV-1 Env-driven cell-cell fusion, primary screen, HeLa-JRFL effector, CEM21 target cells, luciferase; inhibition, % at 12.3 µM; 360,000 tested, 1.1% active;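 active = mean replicate inhibition score of at least 50 and every replicate individually at or above 50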;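 also: 0% = plate neutral controls and 100% = maraviroc near 300 nM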
* marks the source's active call; other numbers are inactive results; x = no result given; [ ] = dose if it differs, or a comment.

SMILES	GSIS activator	GSK3B inh	GSK3 alpha inh	CDK5 inh	STK33 inh	Env fusion inh
CC(C)c1cc(NCCOCCO)n2c(nc3ccccc32)c1C#N	51.6*	0.0	2.4	-0.8	-1.0	0.0
O=C(C[C@@H]1C[C@@H]2c3cc(NC(=O)CC4CC4)ccc3O[C@@H]2[C@@H](CO)O1)NCc1cc(F)ccc1F	5.1	x	x	x	x	-1.5[16.7 µM]
CCS(=O)(=O)N1[C@@H](CO)[C@H](c2ccccc2)C12CN(C(=O)C1CCCC1)C2	7.2	x	x	x	x	x
CC(O)c1nc2ccc(Cc3ccc4nc(C(C)O)[nH]c4c3)cc2[nH]1 (configuration not stated)	45.8*	-2.4	1.8	1.4	-1.1	x
Cc1noc(C)c1NC(=O)N(C)C[C@@H]1Oc2ccc(NS(=O)(=O)c3c(C)noc3C)cc2CC(=O)N([C@@H](C)CO)C[C@@H]1C	-4.0	x	x	x	x	3.2[16.7 µM]
O=C(O)CCC(NC(=O)c1ccc(Cl)cc1)C(=O)O (configuration not stated)	12.9	3.2	-0.4	2.0	-0.5	11.6
CN(C(=O)c1ccc(S(=O)(=O)c2cccc(Cl)c2)c([N+](=O)[O-])c1)C1CCCCC1	-31.8	-0.3	-3.2	-0.7	0.3	59.1*
C[C@@H]1CN([C@@H](C)CO)C(=O)c2cc(NC(=O)CCCN(C)C)ccc2O[C@@H](C)CCCCO[C@H]1CN(C)Cc1ccccc1	19.4	x	x	x	x	-2.2[16.7 µM]
Cc1noc(C)c1NC(=O)Nc1ccc2c(c1)C(=O)N([C@@H](C)CO)C[C@@H](C)[C@H](CN(C)C(=O)Nc1ccccc1)O2	5.6	x	x	x	x	2.0[16.7 µM]
CCOC(=O)CN1CCCc2nc(-c3ccc(OC)cc3)ccc21	x	x	x	x	x	-45.7
COCCn1c(=S)[nH]c2sc3c(c2c1=O)CCCC3	45.3*	6.2	6.9	2.1	7.8	2.3
COCC(=O)N(C)C[C@H]1Oc2ncc(C#CC(C)(C)O)cc2C(=O)N([C@H](C)CO)C[C@@H]1C	17.0	x	x	x	x	-7.5[16.7 µM]
COc1cccc(C2C3=C(CC(C)(C)CC3=O)Nc3n[nH]c(C)c32)c1 (configuration not stated)	7.8	-85.7*	78.4*	6.8	-1.1	-60.4
O=C(c1cccnc1)N1C[C@@H]2N[C@H](C1)C2c1ccc(-c2cccnc2)cc1 (some centres not stated)	4.4	x	x	x	x	x
Cc1ccc(S(=O)(=O)Nc2ccc3c(c2)CC(=O)N([C@@H](C)CO)C[C@@H](C)[C@@H](CN(C)S(=O)(=O)c2cn(C)cn2)O3)cc1	18.2	x	x	x	x	-2.9[16.7 µM]
CCCc1cc(=O)n2[nH]cc(-c3ccc(Cl)cc3)c2n1	-0.4	-2.8	-1.5	0.7	1.6	84.9*
O=C(Nc1ccc2c(c1)OCO2)N[C@@H]1CC[C@@H](CCNC(=O)C2CCCCC2)O[C@@H]1CO	-11.2	x	x	x	x	-15.0[16.7 µM]
COc1ccc(NC(=O)Nc2ccc3c(c2)C(=O)N([C@@H](C)CO)C[C@H](C)[C@H](CN(C)Cc2ccc4c(c2)OCO4)OCCCC[C@H](C)O3)cc1	-21.7	x	x	x	x	82.6*[16.7 µM]
CO[C@@H](CN(C)S(=O)(=O)c1ccccc1)[C@@H](C)CN(Cc1ccccc1Cl)[C@@H](C)CO	-2.2	x	x	x	x	x
CN(C)/C=N/c1c(C#N)cnn1-c1ccccc1	13.5	-3.0	1.8	0.8	-1.0	x
O=S(=O)(c1ccccc1)N1C[C@H]2[C@@H](c3ccccc31)[C@@H](CO)N2Cc1ccccc1	-0.9	x	x	x	x	x
CC(C)NC(=O)N(C)C[C@@H]1Oc2cc(C#CC(C)(C)O)ccc2S(=O)(=O)N([C@H](C)CO)C[C@H]1C	10.3	x	x	x	x	-6.4[16.7 µM]
C[C@H](O)C#Cc1ccc2c(c1)O[C@@H](CN(C)Cc1ccccc1)[C@H](C)CN([C@H](C)CO)S2(=O)=O	-1.0	x	x	x	x	-13.5[16.7 µM]
C[C@@H]1CN([C@@H](C)CO)C(=O)c2cccc(NC(=O)c3ccc(-c4nccs4)cc3)c2O[C@H]1CN(C)S(=O)(=O)c1cccs1	-13.4	x	x	x	x	-131.9[16.7 µM]
O=C(CN1C(=O)c2ccccc2S1(=O)=O)c1ccccc1Cl	1.5	-10.8	-1.2	1.7	-2.3	83.2*
SMILES	GSIS activator	GSK3B inh	GSK3 alpha inh	CDK5 inh	STK33 inh	Env fusion inh
CC1(C(=O)NS(=O)(=O)c2ccc(Cl)s2)CCN1C(=O)C1(c2ccccc2)CCCC1 (configuration not stated)	111.5*	x	x	x	x	-24.1
COc1ccc(NC(=O)Nc2ccc3c(c2)C(=O)N([C@@H](C)CO)C[C@H](C)[C@H](CN(C)C(=O)Nc2ccc(OC)cc2)O3)cc1	-3.0	x	x	x	x	10.2[16.7 µM]
Cc1ccc(-n2c(SCC(=O)Nc3nccs3)nc3c(c2=O)SCC3)cc1	82.4*	1.5	-2.7	-0.5	-1.8	-64.5
COC(=O)c1cc2c(c3c4cc(OC)ccc4n(S(=O)(=O)c4ccccc4)c13)C(=O)N(C)C2	x	x	x	x	x	65.2*
CCCNC(=O)c1ccccc1NC(=O)COc1ccc(OC)cc1	56.6*	-2.9	-1.4	1.9	-0.7	-26.6
CCN(CC(=O)Nc1cc(Cl)ccc1C)C(=O)c1ccc(=O)n(Cc2ccccc2)n1	-14.7	2.5	1.2	-2.6	-1.2	109.7*
Cc1cc(Nc2ccc(Cl)cc2)nc(NCc2ccccc2)n1	299.5*	5.8	1.0	1.6	-0.7	71.0*
COc1ccc(NC(=O)Nc2ccc3c(c2)C(=O)N([C@H](C)CO)C[C@@H](C)[C@@H](CN(C)Cc2ccccc2)OCCCC[C@H](C)O3)cc1	-24.1	x	x	x	x	0.4[16.7 µM]
O=C(Cn1c(COc2ccccc2)nc2ccccc21)Nc1cc(Cl)cc(Cl)c1	67.7*	2.0	0.0	0.4	0.3	27.7
Cc1cc(C(=O)NC(C)CCC(C)C)c2ccccc2n1 (configuration not stated)	56.5*	-0.8	-2.8	-1.0	-1.0	6.8
Cc1cccc(-c2nnn3c2nc(NCCc2ccc(S(N)(=O)=O)cc2)c2ccccc23)c1	5.1	2.4	1.0	0.2	-0.1	-226.3
CCCCCCc1cc2cc(-c3nnc(-c4ccccc4O)o3)c(=O)oc2cc1O	-17.4	2.4	-2.4	1.5	0.4	6.1
CCCc1[nH]nc2c1C(c1ccc(OCCN3CCOCC3)c(OC)c1)C(C#N)=C(N)O2 (configuration not stated)	x	-1.2	-1.3	0.5	-0.7	0.2
CCCCc1c(-c2ccccc2F)ncn1CCc1ccccc1OC	63.6*	x	x	x	x	65.0*
CCOC(=O)C1CCCCN1C(=O)CCc1c(C)nc2cc(-c3ccccc3)nn2c1C (configuration not stated)	0.3	1.5	-1.1	-1.6	-0.5	60.7*
Cc1ccc(S(=O)(=O)N(C)C[C@@H]2Oc3c(NC(=O)C4CCCCC4)cccc3C(=O)N([C@H](C)CO)C[C@@H]2C)cc1	21.9	x	x	x	x	-28.4[16.7 µM]
COCCNC(=O)c1cc(S(=O)(=O)N(C)C2CCCCC2)ccc1Cl	-6.5	x	x	x	x	57.5*
CC(C)CC#Cc1ccc2c(c1)O[C@H](CN(C)C(=O)C1CCCCC1)[C@@H](C)CN([C@@H](C)CO)S2(=O)=O	55.3*	x	x	x	x	22.1[16.7 µM]
C[C@H](CO)N1C[C@H](C)[C@@H](CN(C)Cc2ccc(C(F)(F)F)cc2)OCCCC[C@H](C)Oc2ccc(NS(=O)(=O)c3ccc(Cl)cc3)cc2C1=O	-17.6	x	x	x	x	55.0*[16.7 µM]
OCCNc1nc(-c2ccccc2)c2cc(Cl)ccc2n1	48.3*	-0.4	-7.2	-2.0	-2.7	-18.5
COc1ccc(NC(=O)Nc2ccc3c(c2)C(=O)N([C@@H](C)CO)C[C@H](C)[C@H](CN(C)Cc2ccccc2)OCCCC[C@H](C)O3)cc1	-26.2	x	x	x	x	86.0*[16.7 µM]
COc1ccc(N2CCN(C(=O)C3CCC(Cn4c(=S)[nH]c5ccccc5c4=O)CC3)CC2)cc1 (configuration not stated)	-42.4	3.8	1.1	2.9	0.8	73.8*
